Measurements published in ChEMBL document CHEMBL3407426, “Synthesis and biological evaluations of novel endomorphin analogues containing α-hydroxy-β-phenylalanine (AHPBA) displaying mixed μ/δ opioid receptor agonist and δ opioid receptor antagonist activities” (Eur J Med Chem, 2015).
Where a SMILES comes first, the peptide text is derived from it. [ ]: non-standard residue; d: D form. ξ: configuration not given here. Dmt = Cc1cc(O)cc(C)c1C[C@H](N)C(=O)O; ξTiq(1-COOH) = O=C(O)C1NCCc2ccccc21; β3hF = N[C@H](CC(=O)O)Cc1ccccc1

How the values were obtained:
[1] = target: Mu-type opioid receptor (Rattus norvegicus, UniProt P33535); assay: Displacement of [3H]DAMGO from rat cortex mu opioid receptor after 30 mins by liquid scintillation counting analysis
Sequence of Mu-type opioid receptor (P33535 whole entry): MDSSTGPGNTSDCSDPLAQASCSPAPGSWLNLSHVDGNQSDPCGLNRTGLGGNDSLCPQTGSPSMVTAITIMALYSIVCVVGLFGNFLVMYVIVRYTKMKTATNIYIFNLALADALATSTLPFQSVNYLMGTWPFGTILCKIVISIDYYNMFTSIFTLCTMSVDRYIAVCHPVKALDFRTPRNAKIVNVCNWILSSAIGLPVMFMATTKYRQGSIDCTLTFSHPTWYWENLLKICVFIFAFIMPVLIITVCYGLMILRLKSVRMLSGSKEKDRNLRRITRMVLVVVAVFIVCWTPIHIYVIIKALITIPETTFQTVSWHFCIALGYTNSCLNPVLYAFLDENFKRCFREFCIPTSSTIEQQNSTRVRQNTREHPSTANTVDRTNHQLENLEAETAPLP
Outline: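 Rat cortex membranes prepared in 50 mM Tris pH 7.4, spun 16,500 rpm for 10 min, and incubated 30 min at 37 °C. Competition against [³H]DAMGO. Assay ended by filtration on BSA-soaked GF/B filters. Ki values are means of two experiments.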

[2] = target: Delta-type opioid receptor (Rattus norvegicus, UniProt P33533); assay: Displacement of [3H]DPDPE from rat cortex delta opioid receptor after 2.5 hrs by liquid scintillation counting analysis
Sequence of Delta-type opioid receptor (Rattus norvegicus, UniProt P33533) (P33533 whole entry): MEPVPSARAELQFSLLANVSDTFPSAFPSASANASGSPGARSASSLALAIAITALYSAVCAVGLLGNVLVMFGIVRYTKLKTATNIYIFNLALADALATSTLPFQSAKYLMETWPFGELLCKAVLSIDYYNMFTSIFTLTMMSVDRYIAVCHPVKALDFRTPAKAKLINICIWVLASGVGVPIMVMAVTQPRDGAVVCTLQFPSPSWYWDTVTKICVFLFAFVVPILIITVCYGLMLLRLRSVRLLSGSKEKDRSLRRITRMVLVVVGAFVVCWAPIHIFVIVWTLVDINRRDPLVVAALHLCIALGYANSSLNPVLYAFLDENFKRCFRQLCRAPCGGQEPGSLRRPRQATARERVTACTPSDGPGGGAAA

[3] = target: Mu-type opioid receptor (Homo sapiens) (UniProt P35372); assay: Agonist activity at mu opioid receptor (unknown origin) expressed in HEK293 cells assessed as change in cell morphology at 3.3 uM measured over 30 mins by label free binding assay relative to DAMGO; format: cell-based
Sequence of Mu-type opioid receptor (Homo sapiens) (P35372 whole entry): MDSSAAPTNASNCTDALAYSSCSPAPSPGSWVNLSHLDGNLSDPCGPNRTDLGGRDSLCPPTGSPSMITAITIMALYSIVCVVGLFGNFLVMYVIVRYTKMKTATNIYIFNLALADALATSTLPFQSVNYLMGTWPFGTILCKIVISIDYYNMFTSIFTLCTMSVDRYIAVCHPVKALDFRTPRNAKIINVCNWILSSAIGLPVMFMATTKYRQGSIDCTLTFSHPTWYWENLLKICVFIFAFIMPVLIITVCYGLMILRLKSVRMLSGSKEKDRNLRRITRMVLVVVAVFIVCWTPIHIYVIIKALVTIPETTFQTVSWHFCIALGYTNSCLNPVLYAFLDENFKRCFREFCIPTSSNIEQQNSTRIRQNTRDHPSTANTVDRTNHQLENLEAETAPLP
Outline: (§1)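 Label-free biosensor (BIND) measuring cell spreading as increase in peak wavelength value. MOR in HEK293 cells, DOR in CHO cells, seeded 2 × 10⁴/well on fibronectin/collagen/albumin-coated plates and incubated overnight. Assay buffer was HBSS with 0.5–1% DMSO, equilibrated 30 min at room temperature before a baseline read. Compound added to a final 3.3 µM and read over 30 min. Response given as % of DAMGO 300 nM (MOR, n = 2) or DPDPE 10 nM (DOR, n = 4).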

[4] = target: T1, Delta-type opioid receptor (Homo sapiens, UniProt P41143); assay: Agonist activity at delta opioid receptor (unknown origin) expressed in CHO cells assessed as change in cell morphology at 3.3 uM measured over 30 mins by label free binding assay relative to DPDPE; format: cell-based; outline: as §1
T1 sequence (P41143 whole entry): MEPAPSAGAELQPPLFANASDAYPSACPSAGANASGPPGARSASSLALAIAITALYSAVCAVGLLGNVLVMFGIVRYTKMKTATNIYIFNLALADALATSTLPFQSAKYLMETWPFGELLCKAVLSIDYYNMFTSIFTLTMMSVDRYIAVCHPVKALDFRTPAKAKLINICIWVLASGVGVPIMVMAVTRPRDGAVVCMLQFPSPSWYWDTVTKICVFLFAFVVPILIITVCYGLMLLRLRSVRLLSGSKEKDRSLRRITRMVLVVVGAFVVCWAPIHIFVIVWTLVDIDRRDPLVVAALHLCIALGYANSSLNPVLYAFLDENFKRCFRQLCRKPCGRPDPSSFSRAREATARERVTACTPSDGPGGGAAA

[5] = target: T1, Delta-type opioid receptor; assay: Agonist activity at delta opioid receptor (unknown origin) expressed in CHO cells assessed as inhibition of forskolin-induced cAMP production at 500 nM after 30 mins by europium cryptate/d2 dye-based FRET analysis relative to DPDPE; format: functional, cell-based
Outline: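 DOR-expressing CHO cells, 20,000/well, exposed to test compound at 500 nM with 4 µM forskolin in PBS containing 1 mM IBMX for 30 min at room temperature. Cells then lysed with Europium cryptate and d2 acceptor reagents for 1 h, and cAMP read by FRET. Expressed as % of the 500 nM DPDPE response, n = 4.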

[6] = Half life in rat brain homogenate at 10 uM; format: ADME, tissue-based
Outline: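 Peptide at a final 10 µM in rat brain homogenate (protein 21.2 mg/mL), incubated at 37 °C. Aliquots quenched in acetonitrile with internal standard in triplicate, centrifuged, and analysed by LC-MS/MS in MRM mode. Half-life from pseudo-first-order loss of the analyte/internal-standard ratio; mean of at least three experiments ± SEM.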

[7] = species: Rattus norvegicus; assay: Selectivity ratio of Ki for rat cortex mu opioid receptor to Ki for rat cortex delta opioid receptor
Outline: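 Ki ratio (MOR/DOR), from Ki values that are means of two experiments. MOR: rat cortex homogenized in 50 mM Tris pH 7.4, spun, preincubated 30 min at 37 °C, spun again, then resuspended with bovine serum; displacement of [3H]DAMGO. DOR: 2 nM [3H]DPDPE; 2.5 h at 25 °C; unlabeled DPDPE as competitor. Filtration on GF/B.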

[8] = Selectivity ratio of Ki for guinea pig cortex/cerebella kappa opioid receptor to Ki for rat cortex delta opioid receptor
Outline: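 Ki ratio (KOR/DOR), from Ki values that are means of two experiments. KOR: guinea pig cortex and cerebellum membranes in 50 mM Tris pH 7.4 with 10 mM MgCl2; 2 nM [3H]U69,593; 2 h at 25 °C; unlabeled U50,488 defines the curve and nonspecific binding. Filtration on GF/B.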

Row | SMILES | Ki [1] [nM] | Ki [2] [nM] | half-life at 10 µM [6] [min] | further results
1 | NC(=O)[C@H](O)[C@H](Cc1ccccc1)NC(=O)[C@H](Cc1c[nH]c2ccccc12)NC(=O)[C@@H]1CCCN1C(=O)[C@@H](N)Cc1ccc(O)cc1 | 25 | 453 |  | 
2 | NC(=O)C(Cc1ccc2ccccc2c1)NC(=O)[C@H](O)[C@H](Cc1ccccc1)NC(=O)[C@@H]1CCCN1C(=O)[C@@H](N)Cc1ccc(O)cc1 (stereo not given in full) | 39 | 757 |  | 
3 | Cc1cc(O)cc(C)c1C[C@H](N)C(=O)N1CCc2ccccc2C1C(=O)N[C@@H](Cc1c[nH]c2ccccc12)C(=O)N[C@@H](Cc1ccccc1)C(N)=O (stereo not given in full) (H-[Dmt][ξTiq(1-COOH)]WF-NH2) | 5 | 2 | 32.2 | Activity [3]: 43%; Activity [4]: 26%; inhibition [5]: 87%
4 | NC(=O)[C@H](Cc1ccccc1)NC(=O)[C@@H](O)[C@H](Cc1ccccc1)NC(=O)[C@@H]1CCCN1C(=O)[C@@H](N)Cc1ccc(O)cc1 | 497 | 1790 |  | 
5 | NC(=O)[C@@H](O)[C@@H](Cc1ccccc1)NC(=O)[C@H](Cc1c[nH]c2ccccc12)NC(=O)[C@@H]1CCCN1C(=O)[C@@H](N)Cc1ccc(O)cc1 | 176 | 287 |  | 
6 | NC(=O)[C@@H](O)[C@H](Cc1ccccc1)NC(=O)[C@H](Cc1c[nH]c2ccccc12)NC(=O)[C@@H]1CCCN1C(=O)[C@@H](N)Cc1ccc(O)cc1 | 10 | 508 | 3.57 | 
7 | Cc1cc(O)cc(C)c1C[C@H](N)C(=O)N1CCc2ccccc2C1C(=O)N[C@@H](Cc1ccccc1)C(=O)N[C@@H](Cc1ccccc1)[C@H](O)C(N)=O (stereo not given in full) | 12 | 1 | 49 | Activity [3]: 51%; Activity [4]: 82%
8 | Cc1cc(O)cc(C)c1C[C@H](N)C(=O)N1CCc2ccccc2C1C(=O)N[C@@H](Cc1c[nH]c2ccccc12)C(=O)N[C@H](CC(N)=O)Cc1ccccc1 (stereo partly drawn) (H-[Dmt][ξTiq(1-COOH)]W[β3hF]-NH2) | 14 | 1 | > 120 | 
9 | Cc1cc(O)cc(C)c1C[C@H](N)C(=O)N1CCc2ccccc2C1C(=O)N[C@H](CC(=O)N[C@@H](Cc1ccccc1)C(N)=O)Cc1ccccc1 (stereo partly drawn) (H-[Dmt][ξTiq(1-COOH)][β3hF]F-NH2) | 6 | 1 | > 120 | Ratio Ki [7]: 6
10 | NC(=O)[C@H](Cc1ccccc1)NC(=O)[C@@H](O)[C@@H](Cc1ccccc1)NC(=O)[C@@H]1CCCN1C(=O)[C@@H](N)Cc1ccc(O)cc1 | 202 | 593 |  | 
11 | NC(=O)C(Cc1ccc(F)cc1)NC(=O)[C@H](O)[C@H](Cc1ccccc1)NC(=O)[C@@H]1CCCN1C(=O)[C@@H](N)Cc1ccc(O)cc1 (stereo not given in full) | 207 | 829 |  | 
12 | NC(=O)[C@H](Cc1ccccc1)NC(=O)[C@H](Cc1ccccc1)NC(=O)[C@@H]1CCCN1C(=O)[C@@H](N)Cc1ccc(O)cc1 [ENDOMORPHIN 2] |  |  | 0.75 | Activity [3]: 98%; Activity [4]: 52%
13 | NC(=O)[C@@H](O)[C@@H](Cc1ccccc1)NC(=O)[C@H](Cc1ccccc1)NC(=O)[C@@H]1CCCN1C(=O)[C@@H](N)Cc1ccc(O)cc1 | 324 |  |  | 
14 | NC(=O)[C@@H](O)[C@H](Cc1ccccc1)NC(=O)[C@H](Cc1ccccc1)NC(=O)[C@@H]1CCCN1C(=O)[C@@H](N)Cc1ccc(O)cc1 | 17 |  | 2.3 | 
15 | NC(=O)[C@H](O)[C@H](Cc1ccccc1)NC(=O)[C@H](Cc1ccccc1)NC(=O)[C@@H]1CCCN1C(=O)[C@@H](N)Cc1ccc(O)cc1 | 33 |  |  | 
16 | N=C(N)NCCC[C@H](NC(=O)[C@H](O)[C@H](Cc1ccccc1)NC(=O)[C@@H]1CCCN1C(=O)[C@@H](N)Cc1ccc(O)cc1)C(N)=O | 86 | 483 |  | 
17 | NC(=O)[C@H](Cc1ccccc1)NC(=O)[C@H](O)[C@H](Cc1ccccc1)NC(=O)[C@@H]1CCCN1C(=O)[C@@H](N)Cc1ccc(O)cc1 | 9 | 3290 | 6.52 | 
18 | Cc1cc(O)cc(C)c1C[C@H](N)C(=O)N1CCc2ccccc2C1C(=O)N[C@@H](Cc1ccccc1)C(=O)N[C@H](CC(N)=O)Cc1ccccc1 (stereo partly drawn) (H-[Dmt][ξTiq(1-COOH)]F[β3hF]-NH2) | 15 | 1 | 28.9 | Ratio Ki [7]: 15; Ratio Ki [8]: 30
19 | NC(=O)[C@H](O)[C@@H](Cc1ccccc1)NC(=O)[C@H](Cc1ccccc1)NC(=O)[C@@H]1CCCN1C(=O)[C@@H](N)Cc1ccc(O)cc1 | 447 |  |  | 
20 | NC(=O)[C@H](Cc1ccccc1)NC(=O)[C@H](Cc1c[nH]c2ccccc12)NC(=O)[C@@H]1CCCN1C(=O)[C@@H](N)Cc1ccc(O)cc1 |  |  |  | Activity [4]: 49%
21 | NC(=O)[C@H](Cc1ccccc1)NC(=O)C[C@H](Cc1ccccc1)NC(=O)[C@@H]1CCCN1C(=O)[C@@H](N)Cc1ccc(O)cc1 | 24 | 385 |  | 
22 | NC(=O)[C@H](Cc1c[nH]c2ccccc12)NC(=O)[C@H](O)[C@H](Cc1ccccc1)NC(=O)[C@@H]1CCCN1C(=O)[C@@H](N)Cc1ccc(O)cc1 | 13 |  |  | 
23 | Cc1cc(O)cc(C)c1C[C@H](N)C(=O)N1CCc2ccccc2C1C(=O)N[C@@H](Cc1c[nH]c2ccccc12)C(=O)N[C@@H](Cc1ccccc1)[C@H](O)C(N)=O (stereo not given in full) | 3 | 0.8 | > 120 | Activity [3]: 50%; Activity [4]: 45%; inhibition [5]: 104%
24 | NC(=O)C[C@H](Cc1ccccc1)NC(=O)[C@H](Cc1c[nH]c2ccccc12)NC(=O)[C@@H]1CCCN1C(=O)[C@@H](N)Cc1ccc(O)cc1 | 10 | 4110 | 4.57 | 
25 | NC(=O)[C@H](O)[C@@H](Cc1ccccc1)NC(=O)[C@H](Cc1c[nH]c2ccccc12)NC(=O)[C@@H]1CCCN1C(=O)[C@@H](N)Cc1ccc(O)cc1 | 243 | 441 |  | 
26 | NC(=O)[C@H](Cc1ccccc1)NC(=O)[C@H](O)[C@@H](Cc1ccccc1)NC(=O)[C@@H]1CCCN1C(=O)[C@@H](N)Cc1ccc(O)cc1 | 2080 | 1220 |  | 
27 | Cc1cc(O)cc(C)c1C[C@H](N)C(=O)N1CCc2ccccc2C1C(=O)N[C@@H](Cc1ccccc1)C(=O)N[C@@H](Cc1ccccc1)[C@@H](O)C(N)=O (stereo not given in full) | 15 | 0.5 | 82.6 | Activity [3]: 52%; Activity [4]: 22%
28 | NC(=O)C[C@H](Cc1ccccc1)NC(=O)[C@H](Cc1ccccc1)NC(=O)[C@@H]1CCCN1C(=O)[C@@H](N)Cc1ccc(O)cc1 | 23 | 2500 |  | 
